Assay outcomes as filed in PubChem BioAssay.
TRPML3 agonist: activates the human TRPML3 channel | Q8TDD5 | HEK293 TRPML3-YFP, Fluo-8 calcium fluorescence; 100% = the carbachol control signal | activation, % at 3 µM | 220,000 compounds, 0.29% hits | AID 1448;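 active = activation above its plate's cutoff, the mean activation of the plate's test wells plus 3 SD, cut at about 12% in these data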;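 note: 0% = DMSO only wells and 100% = carbachol wells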
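Material: HEK293 cells stably carrying human TRPML3-YFP; compound dosing: single dose, 3 µM final nominal compound, 0.3% DMSO final; incubation: 1-h 37 °C dye load, 5-s basal, 120-s post-compound reads; technique: Fluo-8 intracellular calcium fluorescence, excitation 470-495 nm, emission 515-575 nm; read-out basis: percent activation from peak-to-basal fluorescence ratio, scaled between DMSO and carbachol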
TRPN1 ag: activates the zebrafish TRPN1 channel; HEK293 zebrafish TRPN1-YFP, Fluo-8 calcium fluorescence; 100% = response to 87 µM carbachol; 220,000 compounds, 0.18% hits; activation, % at 3 µM; AID 1424;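 active = activation above its plate's cutoff, the mean activation of test wells on that plate plus 3 SD, cut at about 19% in these data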;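 note: 0% = DMSO alone and 100% = 87 µM carbachol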
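Assay system: Zebrafish TRPN1-YFP in HEK293 cells | Incubation: Dye loading 1 h at 37 °C, then 30 min room temperature | Measured by: Kinetic Fluo-8 fluorescence, ex 470-495, em 515-575 nm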
OX1R antag-1: blocks the human orexin 1 receptor | O43613 | OX1R-expressing cells, FRET antagonist read-out | inhibition, % at 6.6 µM | 330,000 compounds, 1.8% hits | AID 485270; in the data active = inhibition mostly above about 38%, no sharp cut-off; inactive = mostly below about 40%;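 note: 0% = agonist challenge alone and 100% = reference antagonist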
Target sequence (O43613 whole entry, looked up): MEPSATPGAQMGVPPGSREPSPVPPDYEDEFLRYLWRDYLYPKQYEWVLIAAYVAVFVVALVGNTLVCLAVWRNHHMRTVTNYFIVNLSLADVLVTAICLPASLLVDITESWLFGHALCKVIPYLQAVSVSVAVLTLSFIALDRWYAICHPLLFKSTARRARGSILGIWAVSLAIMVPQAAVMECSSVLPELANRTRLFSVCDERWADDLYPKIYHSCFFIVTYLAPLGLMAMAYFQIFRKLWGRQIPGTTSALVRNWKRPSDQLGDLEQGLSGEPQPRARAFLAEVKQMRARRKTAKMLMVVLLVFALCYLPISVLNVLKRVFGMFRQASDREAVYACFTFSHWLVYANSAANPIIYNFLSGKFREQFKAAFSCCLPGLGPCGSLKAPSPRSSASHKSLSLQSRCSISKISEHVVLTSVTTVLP
CHO parental Ca: signal in parental CHO cells, OX1R antagonist counter-screen. parental CHO-K1, ATP-induced calcium, Fluo-8 fluorescence. inhibition, % at 5.6 µM. 330,000 compounds, 0.63% hits. AID 463079;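 active = inhibition above that plate's mean sample inhibition plus 3 SD, cut at about 26% in these data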;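 note: 0% = ATP-challenged DMSO wells and 100% = DMSO wells without ATP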
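Test system: untransfected parental CHO cell line; also added: ATP stimulus; dosing: 5.6 µM, single dose; signal: calcium-sensitive Fluo-8 fluorescence; measure: percent inhibition of ATP-evoked calcium rise, normalized to controls; benchmarks: low control ATP plus DMSO, high control DMSO only; replication: one well per compound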
OX1R antag-2: human HCRTR1 antagonism | 330,000 compounds, 0.43% hits | CHO/OX1R cells, Fluo-8 calcium fluorescence, orexin A | AID 434989 | O43613 | inhibition, % at 5 µM;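 active = inhibition above its plate's threshold, mean inhibition of all tested compounds on the plate plus 3 SD, cut at about 37% in these data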;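 note: 0% = orexin A challenge wells and 100% = SB-334867-A antagonist wells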
* marks the source's active call; other numbers are inactive results; / = no result given. Shown are actives, neighbours in structure and some others; about 2.5% of the full set was active somewhere.

SMILES	TRPML3 agonist	TRPN1 ag	OX1R antag-1	CHO parental Ca	OX1R antag-2
CN(CC(=O)NCCc1ccc(S(N)(=O)=O)cc1)S(=O)(=O)c1cccc2nsnc12	/	/	59*	9	-19
Cc1cccn2c(=O)nc(SCC(=O)Nc3ccc4c(c3)OCCO4)nc12	/	/	14	-3	-13
O=C(Nc1ccccc1F)C1CCCN(S(=O)(=O)c2cccc3cccnc23)C1 (centres undefined)	0	0	35*	-33	-25
CCn1cc(C(=O)Nc2ncccc2O)c(=O)c2cc(F)c(N3CCN(C(=O)c4ccco4)CC3)cc21	/	/	2	-9	-18
C#CCN1C(=O)S/C(=C\c2cc3c(cc2OC)OCO3)C1=O	/	/	0	3	-10
CCN(Cc1ccc2c(c1)OCO2)C(=O)CSc1nc(C)nc2sc(C)c(C)c12	/	/	10	-20	-32
COc1ccc(C)cc1NC(=O)c1nn(-c2ccccc2)cc1OC	/	/	48*	-17	17
O=C(N/N=C/c1c(O)ccc2ccccc12)c1cccc(C(F)(F)F)c1	15*	35*	36	7	56*
O=C(Nc1ccc(Cl)cc1)C1C2CCCCC21 (centres undefined)	/	/	17	62*	32
Cc1ccccc1OCCOc1cccc(/C=N/NC(=O)Cc2nnc(N)s2)c1	0	0	62	53*	48*
CC1CS(=O)(=O)CCN1N=Cc1ccc([N+](=O)[O-])o1 (centres undefined)	/	/	53*	-6	-5
Cc1cc(C(=O)CSc2nnnn2C)c(C)n1-c1ccc2c(c1)OCCO2	0	0	23	-5	-13
C[C@@H]1NC(=O)c2cc([N+](=O)[O-])cc(I)c2OCC[C@@H](C(=O)NC(CC(=O)O)C(N)=O)NC(=O)[C@H](CC(N)=O)NC1=O (some centres undefined)	1	2	31	51*	41
CCCCC(=O)NC(=S)Nc1cc([N+](=O)[O-])ccc1OC	-1	-1	19	41*	-14
CCNC(=O)NC(=O)C(C)Sc1ncc(C(F)(F)F)cc1Cl (centres undefined)	0	-3	10	-14	-6
COc1cccc(NC(=O)CN(C)CC(=O)Nc2ccc(C)cc2Cl)c1	0	-2	26	-6	-21
CC(=O)n1cc([C@H]2C=C(C(=O)N3CCOCC3)O[C@@H](OCCCCO)C2)c2ccccc21	/	/	16	-10	-26
CC(=O)c1ccc(OCC(=O)c2cc(C)n(-c3ccc4c(c3)OCO4)c2C)cc1	1	2	32	53*	19
CCN(CC)c1ccc(C(=O)N/N=C/c2ccccc2OC(F)F)cc1	-1	0	74*	-25	14
Cc1ccc(S(=O)(=O)N2CCC(=O)N(C(COCc3ccc(Cl)cc3)C(C)C)CC2)cc1 (centres undefined)	14*	-1	16	-25	-42
Cc1ccc(-c2nc3cccnc3o2)cc1NC(=O)COc1ccc(C(C)(C)C)cc1	0	-1	63	40*	37
Cc1cccc(N(C)C(=O)CCS(=O)(=O)c2cc3c(cc2Cl)NC(=O)CO3)c1	/	/	-1	-11	4
COc1ccc(NC(=O)Nc2cccc(C(F)(F)F)c2)cn1	11	13	21	41*	47*
Cc1ccc([C@@H]2CC=C(C(=O)O)[C@H](c3ccc(Br)cc3)N2S(=O)(=O)c2ccc(C)cc2)cc1	/	/	39*	-12	3
CCOC(=O)[C@@H]1[C@H]2COc3cc(OC)ccc3[C@@H]2N2C(=O)N(c3ccc(C(F)(F)F)cc3)C(=O)[C@@]12C	/	/	28	-19	-15
SMILES	TRPML3 agonist	TRPN1 ag	OX1R antag-1	CHO parental Ca	OX1R antag-2
CCOC(=O)c1ccccc1NC(=O)CSC(C)C(=O)Nc1cc(C)on1 (centres undefined)	/	/	22	-14	-32
COC(=O)c1c(NC(=O)c2ccc([N+](=O)[O-])o2)sc2c1CCN(C(C)C)C2	/	/	65*	-11	-19
O=C1c2cccc3cccc(c23)C(=O)N1CCCn1ccnc1	/	/	55*	-3	6
CCOC(=O)c1ccc(NC(=S)NCc2ccco2)cc1	2	4	12	15	-1
Cn1c(=O)oc2cc(S(=O)(=O)NCCC(=O)NCc3ccc(F)cc3)ccc21	/	/	6	-8	-21
Cc1ccc(CS(=O)(=O)Cc2ccc(C(=O)NCCc3ccccc3)o2)cc1	/	/	-3	-6	2
O=C(NNc1c(Cl)cc(Cl)cc1Cl)c1cccc([N+](=O)[O-])c1	0	3	34	48*	8
COc1cc(OC)c2c(=O)cc(-c3cccnc3)oc2c1	1	1	0	-4	-26
O=C1c2ccccc2C(=O)N1CCCCCc1nc(-c2ccccc2)no1	0	0	74*	-12	27
